Screens: PubChem, Broad Institute
Rows were chosen to be rich in hits. Some 1.5% of all compounds tested hit in one or more screens of this group.
RAD54 inh = inhibitors of human RAD54 branch migration, primary screen, biochemical, fluorescence, single point; RAD54 Holliday junction branch migration, FAM/BHQ fluorescence; DNA repair and recombination protein RAD54-like (Homo sapiens), Q92698; inhibition, % at 10.4 µM; 0.14% of 360,000 active;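 active = mean normalized replicate activity at least 40 and at least half of replicates scoring 40 or more; inconclusive = only one of the two criteria met; inactive = mean below 40 and under half of replicates reaching 40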;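 also: 0% = median of neutral control wells and 100% = median of positive control wells; inhibitors cause a drop in the FAM fluorescence signal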
S100A4 MyoIIA = inhibitors of S100A4-myosin IIA peptide binding, primary screen, biochemical, fluorescence polarization, TAMRA-MyoIIA peptide; inhibition, % at 10.7 µM; 0.14% of 360,000 active;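 active = mean inhibition of at least 70% across replicates, with every replicate also reaching that level; inconclusive = mean inhibition reaches 70% but some replicates fall short; inactive = mean inhibition below 70%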
Target sequence (P26447 whole entry, looked up): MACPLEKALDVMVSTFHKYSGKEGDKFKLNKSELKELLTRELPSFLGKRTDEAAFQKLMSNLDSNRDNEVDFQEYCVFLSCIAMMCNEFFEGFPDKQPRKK
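incubation = readout 5 min after mixing, signal stable up to 60 min | system = S100A4 monomer protein | buffer or medium = HEPES pH 7.2 with CaCl2, KCl, NaCl, DTT, Triton | benchmarks = neutral control DMSO, positive control TFP | also added = fluorescent myosin IIA peptide, 5 nM | compound dosing = one concentration per compound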
dFosB act = activators of delta FosB homodimer, primary screen, biochemical, fluorescence polarization, TAMRA-CDK5 oligo, single point | activation, % at 25 µM | 0.99% of 340,000 active | purified delta FosB; percent of positive-control signal above neutral wells;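 active = mean activation above about 17%, with every replicate also reaching it, limit read from the data, passing the limit was not always enough; inconclusive = only one of the two conditions met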
Target sequence (P13346 whole entry, looked up): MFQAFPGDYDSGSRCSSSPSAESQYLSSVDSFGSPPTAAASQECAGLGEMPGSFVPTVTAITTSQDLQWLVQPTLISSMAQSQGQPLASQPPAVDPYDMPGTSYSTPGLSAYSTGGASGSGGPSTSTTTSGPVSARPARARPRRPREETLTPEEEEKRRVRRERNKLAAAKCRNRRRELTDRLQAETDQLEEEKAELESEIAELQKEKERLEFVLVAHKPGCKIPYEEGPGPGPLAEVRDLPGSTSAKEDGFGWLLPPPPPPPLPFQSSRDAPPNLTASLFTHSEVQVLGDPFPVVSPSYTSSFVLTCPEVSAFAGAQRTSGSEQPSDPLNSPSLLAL
MLL AF4-AF9 inh = inhibitors of AF4 peptide binding to AF9, primary screen, biochemical, AlphaScreen, biotin-AF4 peptide, FLAG-AF9, single point; Protein AF-9 (Homo sapiens), P42568; inhibition, % at 10 µM; 0.47% of 350,000 active; AID 651704, 2012;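 active = every replicate reaching a set inhibition limit, whatever the replicate mean, cut at about 25% in these data; inconclusive = mean inhibition reaches that limit but some replicates miss it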;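 also: 0% = plate neutral control median and 100% = total signal loss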
RAD52 inh = RAD52 DNA annealing inhibitors, primary screen, biochemical, FRET, single point, set 2 | DNA repair protein RAD52 homolog (Homo sapiens), P43351 | recombinant RAD52 DNA annealing, FRET fluorescence | inhibition, % at 18.7 µM | 0.46% of 360,000 active | AID 651710, 2012;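 active = every replicate showing at least 50% inhibition; inconclusive = mean inhibition at least 50% but not in every replicate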
Active calls of the source: *; i = inactive; ? = inconclusive; . = no result given.

SMILES	RAD54 inh	S100A4 MyoIIA	dFosB act	MLL AF4-AF9 inh	RAD52 inh
C[C@H]1CN([C@@H](C)CO)C(=O)Cc2cc(NC(=O)CCN3CCOCC3)ccc2O[C@@H]1CN(C)Cc1ccc(C(=O)Nc2ccccc2N)cc1	.	-11	.	2	20
CN(C)C(=O)C[C@@H]1C=C[C@@H](NC(=O)Nc2cccc(F)c2)[C@H](CO)O1	-11	5	.	-22	13
CN(C)CCN(C(=O)c1ccc(S(=O)(=O)N(C)c2ccccc2)cc1)c1nc2cc3c(cc2s1)OCCO3	23	-1	47*	0	-5
CCOc1ccccc1N(C(=O)c1snc(C(N)=O)c1N)C(C(=O)NCc1ccccc1)c1ccc(O)cc1 (stereo unspecified)	-9	5	-5	-2	-20
COC(=O)c1ccc2c(c1)C(C)(C)C(/C=C/c1ccccc1O)=[N+]2C	.	.	111*	.	.
O=C(NC1CCCCC1)N[C@@H]1C=C[C@@H](CC(=O)N2CCOCC2)O[C@@H]1CO	-1	-3	.	38*	2
CCCNC(=O)Nc1ccc2c(c1)C(=O)N(C)C[C@@H](OC)[C@@H](C)CN(C(=O)c1ccccc1F)[C@@H](C)CO2	-5	-7	.	4	4
CO[C@H]1CN(C)C(=O)c2ccc(NC(=O)C3CC3)cc2OC[C@H](C)N(Cc2ccc(F)cc2)C[C@@H]1C	.	14	.	2	13
COc1ccc2c3c(n(C)c2c1)[C@H](CO)N(Cc1ccccc1)CC31CCN(CC2CC2)CC1	.	11	.	18	0
Oc1cc2c(cc1O)C1c3ccc(O)c(O)c3OCC1(O)C2 (stereo unspecified)	2	-2	6	40*	0
CCc1ccc(NC(=O)Cn2cnc3c(=O)n(C)c(=O)n(C)c32)cc1	.	-10	-8	2	-15
Oc1c(C(c2ccccn2)N2CCC(Cc3ccccc3)CC2)cc(Cl)c2cccnc12 (stereo unspecified)	.	4	.	45*	-5
COc1ccccc1/C=C\C(=O)NCC(=O)N/N=C/c1cccc(OC)c1O	-5	-3	30*	0	-14
O=C(c1ccc2c(c1)OCO2)N1CC(=O)N2[C@@H](CO)[C@H](c3ccc(C#Cc4ccccc4)cc3)[C@@H]2C1	.	114*	.	10	-17
C[C@H](CO)N1C[C@H](C)[C@H](CN(C)C(=O)CN(C)C)Oc2cc(-c3ccncc3)ccc2S1(=O)=O	0	?	.	-2	13
C[C@@H]1CN([C@@H](C)CO)C(=O)c2cc(NS(=O)(=O)c3cccs3)ccc2O[C@H]1CN(C)Cc1ccc(Cl)c(Cl)c1	-16	14	.	8	6
CN1C(=O)c2cc(NC(=O)Nc3ccc(Cl)cc3)ccc2OC[C@@H]2O[C@@H](CC(=O)NCCN3CCCCC3)CC[C@H]21	10	7	.	14	53*
COC(=O)c1ccccc1NC1c2ccccc2C(=O)N1c1cccnc1 (stereo unspecified)	11	-3	-4	55*	-12
O=C(C1CCOCC1)N1CC(=O)N2[C@@H](CO)[C@H](c3ccc(C#CC4CC4)cc3)[C@@H]2C1	.	5	.	-1	4
COc1cc2c(cc1OC)C(C)N(C(=O)c1cccs1)CC2 (stereo unspecified)	.	2	5	-1	-18
C[C@@H]1CN([C@@H](C)CO)C(=O)c2cc(NS(=O)(=O)c3ccc(F)cc3)ccc2O[C@@H]1CN(C)S(=O)(=O)c1cn(C)cn1	.	-1	.	-3	8
COc1ccccc1C(=O)COC(=O)CN1C(=O)NC2(CCCC2)C1=O	.	93*	-3	-1	-16
C[C@H](CO)N1C[C@H](C)[C@@H](CN(C)Cc2cccc(F)c2)Oc2ncc(C#C[C@@H](C)O)cc2C1=O	-1	141*	.	-2	1
O=C(Nc1ccc(F)cc1)N1[C@@H]2CNC[C@H]1C2c1ccc(-c2ccc(F)cc2)cc1 (stereo partly specified)	.	-70	.	3	51*
C[C@@H]1CCCCO[C@@H](CN(C)Cc2ccc(C(=O)O)cc2)[C@@H](C)CN([C@H](C)CO)C(=O)c2cc(NC(=O)c3ccncc3)ccc2O1	2	-17	.	-13	76*
O=C(NCc1ccccc1Cl)C1CCCN(S(=O)(=O)c2cccc3nonc23)C1 (stereo unspecified)	-4	-5	39*	-4	-19
CC(C)C[C@@H]1CN=C(N)N1C[C@@H]1CCCN1C[C@H](C)N1C[C@@H](Cc2ccccc2)N(CCc2ccc(Cl)c(Cl)c2)C1=N	15	.	3	.	.
Cc1noc(C)c1NC(=O)Nc1cccc2c1O[C@H](CN(C)CC1CC1)[C@H](C)CN([C@H](C)CO)C2=O	-8	18	.	-1	-6
